Source: ChEMBL document CHEMBL1132488, “On the bioactive conformation of NAN-190 (1) and MP3022 (2), 5-HT(1A) receptor antagonists” (J Med Chem, 1999)

Key:
[1] = biological target: T1, 5-hydroxytryptamine receptor 1A (Rattus norvegicus, UniProt P19327); experiment: Ability to displace [3H]8-OH-DPAT from 5-hydroxytryptamine 1A receptor
T1 sequence (P19327 whole entry): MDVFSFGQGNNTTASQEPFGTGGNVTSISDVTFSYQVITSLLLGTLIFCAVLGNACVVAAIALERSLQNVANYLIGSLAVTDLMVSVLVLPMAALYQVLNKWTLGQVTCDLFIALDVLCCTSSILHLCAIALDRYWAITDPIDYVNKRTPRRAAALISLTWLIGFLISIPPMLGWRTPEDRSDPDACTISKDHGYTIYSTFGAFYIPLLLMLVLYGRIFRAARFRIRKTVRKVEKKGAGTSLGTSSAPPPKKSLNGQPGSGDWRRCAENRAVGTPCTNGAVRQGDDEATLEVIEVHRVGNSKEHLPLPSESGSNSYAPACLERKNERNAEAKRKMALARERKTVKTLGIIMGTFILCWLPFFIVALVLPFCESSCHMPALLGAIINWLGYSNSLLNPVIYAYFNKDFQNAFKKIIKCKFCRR
How it was run: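 Rat hippocampal membranes, [3H]8-OH-DPAT radioligand. Ki from at least three competition experiments, each with 10–14 drug concentrations run in triplicate. Ki calculated with the Cheng–Prusoff equation.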

Rattus norvegicus [2] = species: Rattus norvegicus; experiment: Dose Inducing behavioral syndrome(FT: forepaw treading) by the compound in reserpine pretreated rats; assay type: functional
How it was run: (§1)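 Male Wistar rats (260–300 g), groups of 6, given reserpine 1 mg/kg sc 18 h before test. Compounds given ip as 1% Tween 80 suspension. FBP and FT rated 0–3 in 45-s sessions every 3 min, starting 3 min after dosing. Score summed over 5 periods (max 15 per symptom). Mean ± SEM; Newman–Keuls test.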

Rattus norvegicus [3] = species: Rattus norvegicus; experiment: Dose Inducing behavioral syndrome(FBP: flat body posture) by the compound in reserpine pretreated rats; assay type: functional; how it was run: as §1
Rattus norvegicus [4] = species: Rattus norvegicus; experiment: Effect on 8-OH-DAPT- induced behavioral syndrome(FT: forepaw treading) by the compound in reserpine pretreated rats at a dose of 16; FT mean score; assay type: functional
How it was run: (§2)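 Reserpinized male Wistar rats (reserpine 1 mg/kg sc, 18 h before), groups of 6. Compound given ip in 1% Tween 80 60 min before 8-OH-DPAT 5 mg/kg sc. FBP/FT rated 0–3 at 3, 6, 9, 12 and 15 min after agonist, summed (max 15). Mean ± SEM; Newman–Keuls test; ED50 with range.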

Rattus norvegicus [5] = species: Rattus norvegicus; experiment: Effect on 8-OH-DAPT- induced behavioral syndrome(FT: forepaw treading) by the compound in reserpine pretreated rats at a dose of 32; FT mean score; assay type: functional; how it was run: as §2
Rattus norvegicus [6] = species: Rattus norvegicus; experiment: Effect on 8-OH-DAPT- induced behavioral syndrome(FBP: flat body posture) by the compound in reserpine pretreated rats at a dose of 16; FBP mean score; assay type: functional; how it was run: as §2
Rattus norvegicus [7] = species: Rattus norvegicus; experiment: Effect on 8-OH-DAPT- induced behavioral syndrome(FT: forepaw treading) by the compound in reserpine pretreated rats at a dose of 8; FT mean score; assay type: functional; how it was run: as §2
Rattus norvegicus [8] = species: Rattus norvegicus; experiment: Induction of behavioral syndrome(FT: forepaw treading) by the compound in reserpine pretreated rats at a dose of 16; FT mean score; assay type: functional
How it was run: (§3)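 Male Wistar rats (260–300 g) were given reserpine 1 mg/kg sc in saline 18 h before testing. Test compound was then given alone ip as a 1% Tween 80 suspension (2 mL/kg). FBP and FT were each scored 0–3 and summed (maximum 15). n=6 per group; mean ± SEM; Newman–Keuls test.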

Rattus norvegicus [9] = species: Rattus norvegicus; experiment: Induction of behavioral syndrome(FT: forepaw treading) by the compound in reserpine pretreated rats at a dose of 32; FT mean score; assay type: functional; how it was run: as §3
Rattus norvegicus [10] = species: Rattus norvegicus; experiment: Induction of behavioral syndrome(FT: forepaw treading) by the compound in reserpine pretreated rats at a dose of 8; FT mean score; assay type: functional; how it was run: as §3
Rattus norvegicus [11] = species: Rattus norvegicus; experiment: Effect on 8-OH-DAPT- induced behavioral syndrome(FBP: flat body posture) by the compound in reserpine pretreated rats at a dose of 8; FBP mean score; assay type: functional; how it was run: as §2
Rattus norvegicus [12] = species: Rattus norvegicus; experiment: Induction of behavioral syndrome(FBP: flat body posture) by the compound in reserpine pretreated rats at a dose of 16; FBP mean score; assay type: functional; how it was run: as §1
Rattus norvegicus [13] = species: Rattus norvegicus; experiment: Induction of behavioral syndrome(FBP: flat body posture) by the compound in reserpine pretreated rats at a dose of 32; FBP mean score; assay type: functional; how it was run: as §3
Rattus norvegicus [14] = species: Rattus norvegicus; experiment: Induction of behavioral syndrome(FBP: flat body posture) by the compound in reserpine pretreated rats at a dose of 8; FBP mean score; assay type: functional; how it was run: as §3
Rattus norvegicus [15] = experiment: Induction of LLR(lower lip retraction) by the compound in rats at a dose of 2 mg/kg; LLR score; assay type: functional
How it was run: (§4)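 Male Wistar rats, groups of 6, given compound alone ip as 1% Tween 80 suspension. Lower incisor visibility scored 0/0.5/1 at 15, 30 and 45 min after dosing, summed (max 3 per rat). Mean ± SEM versus vehicle, Newman–Keuls test; ED50 with range.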

Rattus norvegicus [16] = experiment: Induction of LLR(lower lip retraction) by the compound in rats at a dose of 4 mg/kg; LLR score; assay type: functional; how it was run: as §4
Rattus norvegicus [17] = experiment: Induction of LLR(lower lip retraction) by the compound in rats at a dose of 8 mg/kg; LLR score; assay type: functional; how it was run: as §4
Rattus norvegicus [18] = species: Rattus norvegicus; experiment: Effect on 8-OH-DAPT- induced behavioral syndrome(FBP: flat body posture) by the compound in reserpine pretreated rats at a dose of 32; FBP mean score; assay type: functional; how it was run: as §2
Rattus norvegicus [19] = species: Rattus norvegicus; experiment: Effective dose of the required to induce LLR(lower lip retraction); assay type: functional; how it was run: as §4

O=C1[C@H]2CCCC[C@H]2C(=O)N1CCCCN1CCc2ccccc2C1
Ki [1]: 0.05 µM
ED50 (Rattus norvegicus [2]): 17 mg/kg
ED50 (Rattus norvegicus [3]): > 32 mg/kg
FT mean score (Rattus norvegicus [4]): 7.7
FT mean score (Rattus norvegicus [5]): 6
FBP mean score (Rattus norvegicus [6]): 13.3
FT mean score (Rattus norvegicus [7]): 9.8
FT mean score (Rattus norvegicus [8]): 0.2
FT mean score (Rattus norvegicus [9]): 0.2
FT mean score (Rattus norvegicus [10]): 0.1
FBP mean score (Rattus norvegicus [11]): 14.6
FBP mean score (Rattus norvegicus [12]): 2.3
FBP mean score (Rattus norvegicus [13]): 3.7
FBP mean score (Rattus norvegicus [14]): 0.1
LLR score (Rattus norvegicus [15]): 1
LLR score (Rattus norvegicus [16]): 1.9
LLR score (Rattus norvegicus [17]): 2.5
FBP mean score (Rattus norvegicus [18]): 11.7
ED50 (Rattus norvegicus [19]): 3.9 mg/kg
